According to ChEMBL document CHEMBL3784928, “Development and Characterization of Novel and Selective Inhibitors of Cytochrome P450 CYP26A1, the Human Liver Retinoic Acid Hydroxylase” (J Med Chem, 2016):
pIC50: −log10 of the molar value. Activity calls are given as the source filed them. No cut-off for these calls is given here.

Target: Cytochrome P450 3A4 (Homo sapiens, UniProt P08684)
Experiment: not given
Conditions: not given

Cytochrome P450 3A4, sequence (P08684 whole entry): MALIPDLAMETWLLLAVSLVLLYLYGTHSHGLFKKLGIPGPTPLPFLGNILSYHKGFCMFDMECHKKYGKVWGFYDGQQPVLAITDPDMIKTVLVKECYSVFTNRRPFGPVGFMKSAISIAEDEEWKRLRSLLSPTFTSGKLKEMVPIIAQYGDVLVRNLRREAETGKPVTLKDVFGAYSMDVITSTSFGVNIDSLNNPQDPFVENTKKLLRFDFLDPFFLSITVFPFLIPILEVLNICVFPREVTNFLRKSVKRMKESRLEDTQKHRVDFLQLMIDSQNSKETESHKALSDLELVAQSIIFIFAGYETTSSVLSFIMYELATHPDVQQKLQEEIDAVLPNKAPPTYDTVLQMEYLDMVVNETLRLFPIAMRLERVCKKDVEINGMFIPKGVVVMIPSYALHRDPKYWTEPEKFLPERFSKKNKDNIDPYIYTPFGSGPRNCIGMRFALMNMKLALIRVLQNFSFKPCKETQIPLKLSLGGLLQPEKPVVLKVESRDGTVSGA

SMILES	pIC50
CC1(C)CCC(C)(C)c2cc(C3(c4ccc(/C=C/C(=O)O)cc4)OCCO3)ccc21	4.52

Target: T1, Retinoic acid receptor (Homo sapiens) (UniProt P13631+P10826+P10276)
T1 sequence (P10826 whole entry, looked up, one chain of several): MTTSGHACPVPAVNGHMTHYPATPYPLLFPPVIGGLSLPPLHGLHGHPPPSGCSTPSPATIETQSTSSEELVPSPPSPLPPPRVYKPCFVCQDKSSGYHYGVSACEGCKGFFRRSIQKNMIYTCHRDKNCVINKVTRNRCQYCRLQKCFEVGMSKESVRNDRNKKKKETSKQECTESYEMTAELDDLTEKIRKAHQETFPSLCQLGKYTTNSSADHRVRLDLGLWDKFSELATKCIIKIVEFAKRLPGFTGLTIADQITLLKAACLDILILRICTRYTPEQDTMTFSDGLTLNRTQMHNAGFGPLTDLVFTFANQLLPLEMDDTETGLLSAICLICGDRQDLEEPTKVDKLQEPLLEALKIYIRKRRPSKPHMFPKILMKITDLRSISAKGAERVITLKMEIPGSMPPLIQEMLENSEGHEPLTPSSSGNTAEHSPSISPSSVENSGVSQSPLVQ
T1 sequence (P13631 whole entry, looked up, one chain of several): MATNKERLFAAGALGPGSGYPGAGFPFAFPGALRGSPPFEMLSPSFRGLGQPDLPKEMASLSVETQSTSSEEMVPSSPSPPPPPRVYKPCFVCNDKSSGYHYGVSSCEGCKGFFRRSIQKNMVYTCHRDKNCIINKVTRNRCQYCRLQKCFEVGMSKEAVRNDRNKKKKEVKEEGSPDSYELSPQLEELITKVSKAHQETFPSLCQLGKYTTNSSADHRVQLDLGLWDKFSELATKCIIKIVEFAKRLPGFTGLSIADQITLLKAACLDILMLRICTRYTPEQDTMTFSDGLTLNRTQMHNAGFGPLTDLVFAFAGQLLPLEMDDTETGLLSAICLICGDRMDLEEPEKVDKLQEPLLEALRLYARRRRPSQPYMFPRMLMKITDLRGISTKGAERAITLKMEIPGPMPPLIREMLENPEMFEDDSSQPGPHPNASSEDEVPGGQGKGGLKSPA
Experiment: Activation of RAR in human HepG2 cells assessed as upregulation of CYP26A1 mRNA expression at 1 uM after 24 hrs by RT-PCR method
Format: cell-based
Conditions: not given
Procedure, shortened: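 HepG2 cells kept in DMEM with 10% FBS at 37 °C under 5% CO2. Plated and left to adhere 24 h, then exposed 24 h to 1 μM compound in 0.1% DMSO, with 0.1% DMSO as vehicle control. Triplicate wells. TRI reagent mRNA extraction, cDNA from 1 μg mRNA. CYP26A1 measured by TaqMan RT-PCR multiplexed with GAPDH as housekeeping gene. Fold-difference calculated by the CT method.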

SMILES	Activity
CC1(C)CCC(C)(C)c2cc(C3(c4ccc(/C=C/C(=O)O)cc4)OCCO3)ccc21	inactive
CC1(C)CCC(C)(C)c2cc(C3(c4ccc(CCC(=O)O)cc4)OCCO3)ccc21	inactive
CC1(C)CCC(C)(C)c2cc(C3(c4ccc(CCC(=O)O)cc4)SCCS3)ccc21	inactive

Target: T2, Cytochrome P450 26A1 (Homo sapiens, UniProt O43174)
T2 sequence (O43174 whole entry): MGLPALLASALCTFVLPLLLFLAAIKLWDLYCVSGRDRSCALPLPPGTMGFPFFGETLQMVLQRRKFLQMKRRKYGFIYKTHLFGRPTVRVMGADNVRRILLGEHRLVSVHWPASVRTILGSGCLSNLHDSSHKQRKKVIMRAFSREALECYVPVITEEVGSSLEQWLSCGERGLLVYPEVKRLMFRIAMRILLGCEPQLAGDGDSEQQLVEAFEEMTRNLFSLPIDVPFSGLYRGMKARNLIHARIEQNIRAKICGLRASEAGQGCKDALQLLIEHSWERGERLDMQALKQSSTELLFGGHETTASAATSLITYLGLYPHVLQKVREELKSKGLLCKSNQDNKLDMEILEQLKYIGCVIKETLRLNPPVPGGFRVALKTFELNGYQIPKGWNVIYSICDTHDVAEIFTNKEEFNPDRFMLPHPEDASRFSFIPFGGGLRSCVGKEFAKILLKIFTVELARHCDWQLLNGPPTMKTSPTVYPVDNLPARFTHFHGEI
Experiment: not given
Conditions: not given

SMILES	pIC50
CC1(C)CCC(C)(C)c2cc(/C(COc3ccc(C(=O)O)cc3)=N/O)ccc21	5.46
C=C(c1ccc(C(=O)O)cc1)c1cc2c(cc1C)C(C)(C)CCC2(C)C [BEXAROTENE]	4.87
CC1(C)CCC(C)(C)c2cc(C(O)COc3ccc(C(=O)O)cc3)ccc21 (stereo unspecified)	5.55
CC1(C)CCC(C)(C)c2cc(C3(c4ccc(C(=O)O)cc4)SCCS3)ccc21	5.89
CC1(C)CCC(C)(C)c2cc(C3(c4ccc5cc(C(=O)O)ccc5c4)SCCS3)ccc21	7.22
CC1(C)CCC(C)(C)c2cc(C(=O)COc3ccc(C(=O)O)cc3)ccc21	5.40
CC1(C)CCC(C)(C)c2cc(C3(c4ccc(/C=C/C(=O)O)cc4)SCCS3)ccc21	< 5.00

Results, then the molecule that gave them:

pIC50	SMILES
< 4.60	CC1(C)CCC(C)(C)c2cc(C(=O)c3ccc(C(=O)O)cc3)ccc21
< 5.30	CC1(C)CCC(C)(C)c2cc(S(=O)(=O)c3ccc(CC(=O)O)cc3)ccc21
5.78	CC1(C)CCC(C)(C)c2cc(Cc3ccc(CCC(=O)O)cc3)ccc21
< 5.30	CC1(C)CCC(C)(C)c2cc(Sc3cccc(CC(=O)O)c3)ccc21
< 5.30	CC1(C)CCC(C)(C)c2cc(S(=O)(=O)c3cccc(CC(=O)O)c3)ccc21
5.33	CC1(C)CCC(C)(C)c2cc(C(=O)c3ccc(/C=C/C(=O)O)cc3)ccc21
< 5.30	CC1(C)CCC(C)(C)c2cc(C(=O)c3ccc(CCC(=O)O)cc3)ccc21
< 5.30	CC1(C)CCC(C)(C)c2cc(S(=O)(=O)c3ccc(CCC(=O)O)cc3)ccc21
4.97	CC1(C)CCC(C)(C)c2cc(Sc3ccc(CC(=O)O)cc3)ccc21

Tested on: not listed separately
Experiment: Activation of human RARbeta at 1 uM by luciferase reporter gene assay
Conditions: not given

SMILES	Activity
CC1(C)CCC(C)(C)c2cc(C3(c4ccc(CCC(=O)O)cc4)OCCO3)ccc21	inactive

Target: T3, Cytochrome P450 26B1 (Homo sapiens, UniProt Q9NR63)
T3 sequence (Q9NR63 whole entry): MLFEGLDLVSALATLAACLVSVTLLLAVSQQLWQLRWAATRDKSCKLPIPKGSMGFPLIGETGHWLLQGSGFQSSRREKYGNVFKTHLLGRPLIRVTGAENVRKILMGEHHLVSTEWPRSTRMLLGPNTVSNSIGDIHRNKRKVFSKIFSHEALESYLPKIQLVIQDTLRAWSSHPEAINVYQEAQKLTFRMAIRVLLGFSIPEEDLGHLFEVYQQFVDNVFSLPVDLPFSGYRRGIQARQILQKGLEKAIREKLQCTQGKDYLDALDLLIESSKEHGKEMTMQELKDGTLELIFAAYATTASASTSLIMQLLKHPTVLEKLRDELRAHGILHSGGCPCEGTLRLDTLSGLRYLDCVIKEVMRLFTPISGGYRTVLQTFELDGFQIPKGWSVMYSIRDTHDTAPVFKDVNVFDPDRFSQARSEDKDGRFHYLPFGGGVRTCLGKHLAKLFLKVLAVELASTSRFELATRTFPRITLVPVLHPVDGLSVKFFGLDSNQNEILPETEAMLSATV
Experiment: Inhibition of microsomal fraction of human CYP26B1 expressed in Sf9 cells using 9-cis-RA as substrate at 20 uM preincubated for 5 mins followed by NADPH addition measured after 5 mins by HPLC analysis in presence of rat P450 reductase
Conditions: not given
Procedure, shortened: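 Sf9 microsomes expressing CYP26B1, 5 pmol, preincubated 10 min at room temperature with 10 pmol E. coli-expressed rat P450 reductase. […] Preincubated 5 min at 37 °C, started with 1 mM NADPH (final), run 5 min. 9-cis-4-OH-RA measured by HPLC; activity expressed relative to solvent control.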

SMILES	inhibition at 20 µM [%]
CC1(C)CCC(C)(C)c2cc(C3(c4ccc(C(=O)O)cc4)OCCO3)ccc21	59

Target: CYP3A4 (Homo sapiens, UniProt P08684)
Sequence (P08684 whole entry): as the sequence (P08684 whole entry) above
Experiment: Inhibition of CYP3A4 in human liver microsomes upto 100 uM using midazolam as substrate by LC-MS/MS analysis in presence of NADPH
Format: ADME
Conditions: probe midazolam, read-out: Imax
Procedure, shortened: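 Human liver microsomes incubated with midazolam as the CYP3A4-selective substrate plus inhibitor in 100 mM potassium phosphate buffer. Reaction started with NADPH and quenched with ice-cold acetonitrile. Product formation measured by LC-MS/MS.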

SMILES	Emax [%]
CC1(C)CCC(C)(C)c2cc(C3(c4ccc(CCC(=O)O)cc4)OCCO3)ccc21	40

Target: T1, Retinoic acid receptor (Homo sapiens)
Experiment: Activation of RAR in human HepG2 cells assessed as upregulation of RARbeta mRNA expression at 1 uM after 24 hrs by RT-PCR method
Format: cell-based
Conditions: not given
Procedure, shortened: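 HepG2 cells in DMEM with 10% FBS, 37 °C, 5% CO2, plated 24 h before dosing. Treated 24 h in 2 mL medium at 1 μM in 0.1% DMSO, alongside a 0.1% DMSO vehicle; triplicates. RNA isolated with TRI reagent and cDNA made from 1 μg. TaqMan RT-PCR multiplexed with GAPDH as housekeeping gene; fold change by the C_T method.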

SMILES	Activity
CC1(C)CCC(C)(C)c2cc(C3(c4ccc(/C=C/C(=O)O)cc4)OCCO3)ccc21	inactive
CC1(C)CCC(C)(C)c2cc(C3(c4ccc(CCC(=O)O)cc4)OCCO3)ccc21	inactive
CC1(C)CCC(C)(C)c2cc(C3(c4ccc(CCC(=O)O)cc4)SCCS3)ccc21	inactive

Target: T3, Cytochrome P450 26B1
Experiment: not given
Conditions: not given

SMILES	pIC50
CC1(C)CCC(C)(C)c2cc(/C(COc3ccc(C(=O)O)cc3)=N/O)ccc21	5.85
C=C(c1ccc(C(=O)O)cc1)c1cc2c(cc1C)C(C)(C)CCC2(C)C [BEXAROTENE]	5.23
CC1(C)CCC(C)(C)c2cc(C(O)COc3ccc(C(=O)O)cc3)ccc21 (stereo unspecified)	5.85
CC1(C)CCC(C)(C)c2cc(C(=O)COc3ccc(C(=O)O)cc3)ccc21	6.03

Now from value to molecule:

pIC50	SMILES
< 4.60	CC1(C)CCC(C)(C)c2cc(C(=O)c3ccc(C(=O)O)cc3)ccc21
< 5.30	CC1(C)CCC(C)(C)c2cc(S(=O)(=O)c3ccc(CC(=O)O)cc3)ccc21
5.77	CC1(C)CCC(C)(C)c2cc(Cc3ccc(CCC(=O)O)cc3)ccc21
< 5.30	CC1(C)CCC(C)(C)c2cc(Sc3cccc(CC(=O)O)c3)ccc21
< 5.30	CC1(C)CCC(C)(C)c2cc(S(=O)(=O)c3cccc(CC(=O)O)c3)ccc21
< 5.30	CC1(C)CCC(C)(C)c2cc(C(=O)c3ccc(/C=C/C(=O)O)cc3)ccc21
< 5.30	CC1(C)CCC(C)(C)c2cc(C(=O)c3ccc(CCC(=O)O)cc3)ccc21
5.21	CC1(C)CCC(C)(C)c2cc(S(=O)(=O)c3ccc(CCC(=O)O)cc3)ccc21
< 5.30	CC1(C)CCC(C)(C)c2cc(Sc3ccc(CC(=O)O)cc3)ccc21

Target: CYP2D6 (Homo sapiens, UniProt P10635)
Sequence (P10635 whole entry): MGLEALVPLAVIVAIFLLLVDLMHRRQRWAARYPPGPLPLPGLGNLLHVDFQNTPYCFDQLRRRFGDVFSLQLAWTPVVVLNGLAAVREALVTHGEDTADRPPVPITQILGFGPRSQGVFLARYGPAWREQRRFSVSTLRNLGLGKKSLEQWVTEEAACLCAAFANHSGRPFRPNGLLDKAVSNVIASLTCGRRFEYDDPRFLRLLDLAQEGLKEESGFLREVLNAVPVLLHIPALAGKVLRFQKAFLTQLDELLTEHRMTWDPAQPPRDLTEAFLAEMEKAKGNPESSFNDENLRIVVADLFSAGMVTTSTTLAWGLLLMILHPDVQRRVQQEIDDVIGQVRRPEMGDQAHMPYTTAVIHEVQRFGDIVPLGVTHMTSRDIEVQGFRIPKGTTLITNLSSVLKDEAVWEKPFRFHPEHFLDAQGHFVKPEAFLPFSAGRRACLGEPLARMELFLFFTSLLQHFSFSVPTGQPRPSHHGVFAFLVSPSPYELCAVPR
Experiment: in vitro
Conditions: human liver microsomes, probe dextromethorphan

SMILES	inhibition at 10 µM [%]
CC1(C)CCC(C)(C)c2cc(C3(c4ccc(/C=C/C(=O)O)cc4)OCCO3)ccc21	49

Target: T4, Retinoic acid receptor alpha (Homo sapiens) (UniProt P10276)
T4 sequence (whole entry): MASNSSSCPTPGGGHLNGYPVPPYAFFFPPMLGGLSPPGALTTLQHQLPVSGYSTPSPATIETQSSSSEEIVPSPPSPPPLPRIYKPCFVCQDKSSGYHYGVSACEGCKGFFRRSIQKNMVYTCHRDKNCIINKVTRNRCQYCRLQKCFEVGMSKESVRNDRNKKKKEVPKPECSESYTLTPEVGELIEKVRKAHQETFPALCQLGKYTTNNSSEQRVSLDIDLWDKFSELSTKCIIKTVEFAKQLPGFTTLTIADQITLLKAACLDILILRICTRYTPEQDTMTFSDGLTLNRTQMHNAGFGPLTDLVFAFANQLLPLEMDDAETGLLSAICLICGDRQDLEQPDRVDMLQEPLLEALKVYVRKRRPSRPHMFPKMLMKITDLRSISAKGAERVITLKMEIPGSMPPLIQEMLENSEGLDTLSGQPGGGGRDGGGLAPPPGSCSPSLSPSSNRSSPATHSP
Experiment: Activation of human RARalpha at 1 uM by luciferase reporter gene assay
Conditions: not given

SMILES	Activity
CC1(C)CCC(C)(C)c2cc(C3(c4ccc(/C=C/C(=O)O)cc4)OCCO3)ccc21	inactive
CC1(C)CCC(C)(C)c2cc(C3(c4ccc(CCC(=O)O)cc4)OCCO3)ccc21	inactive
CC1(C)CCC(C)(C)c2cc(C3(c4ccc(CCC(=O)O)cc4)SCCS3)ccc21	inactive

Target: T2, Cytochrome P450 26A1
Experiment: Inhibition of CYP26A1-mediated atRA metabolism in human HepG2 cells assessed as atRA level in cell media at 1 uM after 24 hrs by LC/MS-MS analysis (reference value: 0.49 +/- 0.33 nM)
Format: cell-based
Conditions: hepg2, 24 h

SMILES	Activity [nM]
CC1(C)CCC(C)(C)c2cc(C3(c4ccc(/C=C/C(=O)O)cc4)OCCO3)ccc21	1.09
CC1(C)CCC(C)(C)c2cc(C3(c4ccc(CCC(=O)O)cc4)OCCO3)ccc21	0.27

Species on record: Homo sapiens
Experiment: Selectivity ratio of IC50 for microsomal fraction of human CYP26B1 to IC50 for microsomal fraction of human CYP26A1
Conditions: not given

SMILES	Ratio IC50
CC1(C)CCC(C)(C)c2cc(C3(c4ccc5cc(C(=O)O)ccc5c4)OCCO3)ccc21	10
